Reference: ChEMBL document CHEMBL3351764, “Design, synthesis and biological activity of flavonoid derivatives as selective agonists for neuromedin U 2 receptor” (Bioorg Med Chem, 2014)

Molecular target: Neuromedin-U receptor 2 (Homo sapiens, UniProt Q9GZQ4)
Experiment: Agonist activity at human NMU2R transfected in HEK293 cells after 7 hrs by luciferase reporter gene assay
Assay type: cell-based
Details: read-out: EC50
Summary of the method: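 HEK-293 cells were stably co-transfected with a reporter gene construct and human NMU2R cDNA in pcDNA3.1(+), maintained under G418 selection at 37 °C in 5% CO2, then seeded and incubated overnight. Compounds were added at various concentrations for 7 h at 37 °C, followed by Bright-Glo luciferase read-out. Forskolin and NMU served as positive controls. EC50 was fitted by four-parameter logistic regression; means ± SEM of three independent experiments.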

Chain of Neuromedin-U receptor 2 (Q9GZQ4 whole entry): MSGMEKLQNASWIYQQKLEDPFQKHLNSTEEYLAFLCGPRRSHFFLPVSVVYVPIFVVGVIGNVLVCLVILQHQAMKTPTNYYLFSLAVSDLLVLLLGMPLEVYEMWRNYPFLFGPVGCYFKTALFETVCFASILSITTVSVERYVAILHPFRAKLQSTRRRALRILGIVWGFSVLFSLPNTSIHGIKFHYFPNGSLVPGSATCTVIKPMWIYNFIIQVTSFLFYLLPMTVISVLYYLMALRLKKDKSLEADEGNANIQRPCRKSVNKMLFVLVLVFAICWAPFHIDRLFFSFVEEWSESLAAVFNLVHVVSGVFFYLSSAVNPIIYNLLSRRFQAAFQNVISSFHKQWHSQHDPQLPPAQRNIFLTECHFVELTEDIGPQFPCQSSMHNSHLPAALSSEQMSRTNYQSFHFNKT

Compound | EC50
H-FRVDEEFQSPFASQSRGYFLFRPRN-NH2 | 6.1 µM
CNCC(O)c1ccc(O)cc1 (stereo not drawn) [OXEDRINE] | 6.6 µM
C[C@@H]1O[C@@H](OC[C@H]2O[C@@H](Oc3c(-c4ccc(O)c(O)c4)oc4cc(O)cc(O)c4c3=O)[C@H](O)[C@@H](O)[C@@H]2O)[C@H](O)[C@H](O)[C@H]1O [RUTIN] | 1200 µM
